Series [1] relates to Rattus norvegicus. Put plainly: Partial agonist activity at 5HT3 receptor in iv dosed urethane-anesthetized Sprague-Dawley rat assessed as induction of bradycardia measured after 5 to 30 mins post-treatment by von Bezold-Jarisch reflex test. Particulars: read-out: ID50 (the source's name). It is filed as functional.
Series [2] deals with Rattus norvegicus. As to the kind of experiment: Antagonist activity at 5HT3 receptor in urethane-anesthetized Sprague-Dawley rat assessed as half-blockade of 1-phenylbiguanide-induced bradycardia at 30 ug/kg, iv administered 5 mins before 1-phenylbiguanide challenge measured after 5 to 30 mins post-treatment by von Bezold-Jarisch reflex test. It is filed as functional, organism-based.

Series [3] concerns the target T1, 5-hydroxytryptamine receptor 3A (Rattus norvegicus, UniProt P35563).
T1 sequence (P35563 whole entry): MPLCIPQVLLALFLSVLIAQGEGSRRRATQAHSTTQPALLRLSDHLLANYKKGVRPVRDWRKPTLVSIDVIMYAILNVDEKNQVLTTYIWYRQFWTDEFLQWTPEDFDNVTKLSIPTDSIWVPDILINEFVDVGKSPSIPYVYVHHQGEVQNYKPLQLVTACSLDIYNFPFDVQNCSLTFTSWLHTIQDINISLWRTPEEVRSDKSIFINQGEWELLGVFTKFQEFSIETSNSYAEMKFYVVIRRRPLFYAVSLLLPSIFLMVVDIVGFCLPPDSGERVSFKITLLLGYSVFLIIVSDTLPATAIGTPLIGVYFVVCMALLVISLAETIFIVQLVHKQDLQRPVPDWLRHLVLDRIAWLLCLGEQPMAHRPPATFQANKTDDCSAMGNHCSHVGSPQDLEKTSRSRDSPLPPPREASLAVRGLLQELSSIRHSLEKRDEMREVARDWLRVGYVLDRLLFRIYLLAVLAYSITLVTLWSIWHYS
Put plainly: Displacement of [3H]LY278584 from 5HT3 receptor in rat cortical homogenate. For orientation: Displacement assays read how much labelled ligand stays bound in the presence of the test substance.

In series [4] the target is T2, Alpha-2A adrenergic receptor (Rattus norvegicus, UniProt P22909).
T2 sequence (P22909 whole entry): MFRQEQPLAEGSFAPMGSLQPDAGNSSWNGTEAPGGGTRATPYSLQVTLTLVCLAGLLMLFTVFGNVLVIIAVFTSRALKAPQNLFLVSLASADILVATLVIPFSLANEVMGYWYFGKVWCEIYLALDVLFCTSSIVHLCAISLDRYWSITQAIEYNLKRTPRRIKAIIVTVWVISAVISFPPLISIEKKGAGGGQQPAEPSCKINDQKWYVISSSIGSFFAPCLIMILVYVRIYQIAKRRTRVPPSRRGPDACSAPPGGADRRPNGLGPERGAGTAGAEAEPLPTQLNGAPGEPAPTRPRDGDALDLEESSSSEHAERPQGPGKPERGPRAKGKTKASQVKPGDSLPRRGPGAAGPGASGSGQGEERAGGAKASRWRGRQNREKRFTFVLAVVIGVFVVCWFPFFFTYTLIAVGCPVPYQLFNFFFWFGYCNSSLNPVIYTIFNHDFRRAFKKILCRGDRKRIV
Put plainly: Displacement of [3H]RX821002 from adrenergic alpha2 receptor in rat cortex.

In series [5] the target is T3, 5-hydroxytryptamine receptor 3A (Cavia porcellus) (UniProt O70212).
T3 sequence (whole entry): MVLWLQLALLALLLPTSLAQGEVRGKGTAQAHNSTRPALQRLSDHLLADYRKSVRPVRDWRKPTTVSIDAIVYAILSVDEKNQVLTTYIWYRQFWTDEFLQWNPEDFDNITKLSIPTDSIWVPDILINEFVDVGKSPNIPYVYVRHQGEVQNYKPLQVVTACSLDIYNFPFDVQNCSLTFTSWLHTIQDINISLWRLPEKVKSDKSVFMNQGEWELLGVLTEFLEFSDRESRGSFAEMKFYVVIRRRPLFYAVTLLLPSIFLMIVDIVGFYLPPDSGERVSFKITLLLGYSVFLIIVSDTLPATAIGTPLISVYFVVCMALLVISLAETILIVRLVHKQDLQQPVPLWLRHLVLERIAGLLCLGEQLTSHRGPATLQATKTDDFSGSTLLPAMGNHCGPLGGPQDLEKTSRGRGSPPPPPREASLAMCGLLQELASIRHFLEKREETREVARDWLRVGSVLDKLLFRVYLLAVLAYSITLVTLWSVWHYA
As to the kind of experiment: Agonist activity at 5HT3 receptor in voltage-stimulated guinea pig left atrium assessed as positive inotropic potency at 100 uM. It is filed as functional, tissue-based. The conditions noted are these: Cardiac atrium. In a few lines:
(§1)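 Guinea pig left and right atria were hung in a 15 mL bath of PSS (pH 7.4, 95% O2-5% CO2, 35 °C) with ketanserin 1 µM. The right atrium beat spontaneously; the left was paced at 1 Hz. Cumulative doses (0.1-100 µM; DMSO ≤0.3%) were added after 45-60 min stabilization. Rate or isometric force was recorded. EC50 came from Probit analysis, n≥4. Intrinsic activity was taken relative to 5-HT.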

Series [6] concerns the target T4, 5-hydroxytryptamine receptor 3A (Cavia porcellus, UniProt O70212).
T4 sequence (O70212 whole entry): T3 sequence (whole entry)
Put plainly: Antagonist activity at 5HT3 receptor in spontaneously beating guinea pig right atrium assessed as inhibition of serotonin-induced maximum response by noncompetitive binding assay. It is filed as tissue-based, Cardiac atrium. In a few lines:
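Spontaneously beating guinea pig right atrium; 5-HT concentration-response curves (0.001-1.0 µM) before and after 30 min antagonist exposure at three concentrations. IC50 is inhibition of 50% of maximal 5-HT response, Probit analysis, n = 4-6.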

Series [7] deals with Rattus norvegicus. Put plainly: Antagonist activity at 5HT3 receptor in urethane-anesthetized Sprague-Dawley rat assessed as reduction in 1-phenylbiguanide-induced bradycardia at 100 ug/kg, iv administered 5 mins before 1-phenylbiguanide challenge measured after 5 to 30 mins post-treatment by von Bezold-Jarisch reflex test. It is filed as functional, organism-based.
Series [8] is described as follows: Plasma concentration in CD1 albino mouse at 5 mg/kg, ip after 15 mins. Details: dose 5 mg/kg, route intraperitoneal. It is filed as ADME, organism-based. In a few lines: (§2)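 Male CD1 mice (25-30 g) given ip 5 or 20 mg/kg, killed at set times; trunk blood plasma and brain collected. Solid-phase C18 extraction with internal standard, HPLC-UV at 240 nm. Quantification limits about 0.25 nmol/mL plasma, 0.5 nmol/g brain. Three mice per point. Half-life 0.693/β; clearance dose·F/AUC.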

Series [9] in a line: Plasma concentration in CD1 albino mouse at 20 mg/kg, ip after 15 mins. It is filed as ADME, organism-based. Details: dose 20 mg/kg, route intraperitoneal. In outline:
as §2

Series [10] is described as follows: Elimination half life in CD1 albino mouse plasma at 20 mg/kg, ip. It is filed as ADME, organism-based. Details: dose 20 mg/kg, route intraperitoneal. Particulars: read-out: beta t1/2. In outline:
as §2

Series [11] in a line: Clearance in CD1 albino mouse plasma at 20 mg/kg, ip. Further details: dose 20 mg/kg, route intraperitoneal. It is filed as ADME, organism-based. In a few lines: as §2
The nature of series [12]: Apparent volume of distribution with respect to the bioavailability in CD1 albino mouse plasma at 20 mg/kg, ip. It is filed as ADME, organism-based. Particulars: read-out: Vc/F. In a few lines:
as §2

For series [13], the system named is Rattus norvegicus. Put plainly: Activity at 5HT3 receptor in urethane-anesthetized Sprague-Dawley rat assessed as effect on heart rate at 100 ug/kg, iv measured after 5 to 30 mins post-treatment by von Bezold-Jarisch reflex test relative to 40 ug/kg, iv 1-phenylbiguanide. It is filed as functional, organism-based.
The target in series [14] is T3, 5-hydroxytryptamine receptor 3A (Cavia porcellus). As to the kind of experiment: Agonist activity at 5HT3 receptor in spontaneously beating guinea pig right atrium assessed as positive chronotropic potency. It is filed as functional, tissue-based. Particulars: Cardiac atrium. In a few lines:
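Isolated guinea pig atria in PSS (Tyrode) with ketanserin 1 µM, 95% O2-5% CO2, pH 7.4, 35 °C. Right atrium beating spontaneously (rate); left atrium paced 1 Hz, 0.6-0.8 ms pulses near 50% threshold (force). Isometric recording after 45-60 min stabilization.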

Series [15] has the same target. As to the kind of experiment: Intrinsic activity at 5HT3 receptor in spontaneously beating guinea pig right atrium assessed as positive chronotropic potency relative to serotonin. The conditions noted are these: Cardiac atrium. In outline:
as §1

From ChEMBL document CHEMBL1136924 (J Med Chem, 2009) come the findings set out here.

Activity calls are given as the source filed them.

What is called Ki is a measure of affinity in units of concentration, obtained from inhibition or displacement. A word on the IC50: it is the concentration at which inhibition is half-maximal. With `N/C(CN1CCN(c2nc3cc(F)ccc3n3cccc23)CC1)=N\O`, the ED50 in the series on Rattus norvegicus [1] was found to be 0.03 mg/kg. Also, the result in the series on Rattus norvegicus [2] was Active. In addition, the inhibition constant Ki in [3] is 0.0008 µM; in series [4] it was above 10 µM. In [5], the pD2 entry is “inactive”. Besides, in [6], the IC50 was 5.75 µM.
In general, CL/F refers to the apparent clearance, not corrected for the fraction that reaches the circulation. As for `N[C@@H](CN1CCN(c2nc3cc(F)ccc3n3cccc23)CC1)C(=O)O`, the outcome in the series with Rattus norvegicus [7] was Active. In addition, the figures for the concentration at 0.25 h in series [8] and in series [9] were 2 µM and 12 µM, respectively. Moreover, the half-life in series [10] was determined as 53 min. The same compound came in with a CL/F in [11] of 90 mL/min/kg. Further, the Vd/F in [12] came to 6 L/kg. Also, the result in the series on Rattus norvegicus [13] was inactive. In addition, the Ki in [3] was 0.0028 µM; in series [4], above 10 µM. For the same compound, the pD2 entry in [5] was “inactive”. In addition, the pD2 in series [14] came out at 5.98. Moreover, in series [15], the Intrinsic activity stood at 0.81.
